Data: ChEMBL document CHEMBL1156912, “Subtlety of the structure-affinity and structure-efficacy relationships around a nonpeptide oxytocin receptor agonist” (J Med Chem, 2010)
Activity calls are given as the source filed them. The rule behind the calls is not given here.

Legend:
Oxytocin receptor [1] = target: T1, Oxytocin receptor (Homo sapiens, UniProt P30559); test: Displacement of [3H]AVP from human oxytocin receptor expressed in CHO cells; type: cell-based; settings: read-out: Ki
T1 sequence (P30559 whole entry): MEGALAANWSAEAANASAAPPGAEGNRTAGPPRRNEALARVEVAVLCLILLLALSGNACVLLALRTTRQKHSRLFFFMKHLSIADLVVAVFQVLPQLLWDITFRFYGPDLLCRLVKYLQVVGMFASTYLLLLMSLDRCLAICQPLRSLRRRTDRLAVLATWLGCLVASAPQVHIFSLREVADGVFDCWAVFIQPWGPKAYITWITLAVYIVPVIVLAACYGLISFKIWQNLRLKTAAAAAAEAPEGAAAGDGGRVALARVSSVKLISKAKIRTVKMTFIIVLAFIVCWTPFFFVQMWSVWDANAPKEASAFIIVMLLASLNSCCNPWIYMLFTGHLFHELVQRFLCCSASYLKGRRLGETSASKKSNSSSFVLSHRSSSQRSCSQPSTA
Summary of the method: (§1)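 Membranes came from CHO cells stably expressing the human receptor; OT-R and V1a-R cells were treated overnight with 5 mM butyrate. Membrane protein was 10–15 μg (OT, V1a) or 5 μg (V2), incubated 30 min at 30 °C in 50 mM Tris-HCl, 5 mM MgCl2, 1 mg/mL BSA, pH 7.4, with 1–2 nM [3H]AVP and competitor 0.1 pM–100 μM. Nonspecific binding: 10 μM AVP. Filtration, then Ki via Cheng–Prusoff. Mean ± SEM of ≥3 experiments in triplicate.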

[2] = target: T2, Oxytocin receptor (Homo sapiens) (UniProt P30559); test: Activity at human oxytocin receptor expressed in CHO cells assessed as inositol phosphate accumulation at 1 uM; type: functional, cell-based
T2 sequence (whole entry): T1 sequence (P30559 whole entry)
Summary of the method: (§2)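 Agonist mode on CHO cells stably expressing human OT receptor: 30 min at 37 °C with ligand, 10 fM–100 μM, ≤1% final DMSO. IP1 accumulation was read by IP-One HTRF, ΔF from the 665/620 ratio. K_act is the EC50 from the sigmoidal fit. Emax is % of the 1 μM OT maximal response. Single-concentration lines are % of OT maximum, n = 2. Mean of ≥3 experiments in triplicate.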

[3] = target: T2, Oxytocin receptor (Homo sapiens); test: Activity at human oxytocin receptor expressed in CHO cells assessed as inhibition of agonist-induced inositol phosphate accumulation; type: functional, cell-based
Oxytocin receptor [4] = target: T1, Oxytocin receptor; test: Activity at human oxytocin receptor expressed in CHO cells by NFAT-luciferase gene reporter assay; type: cell-based
Vasopressin V1a receptor [5] = target: T3, Vasopressin V1a receptor (Homo sapiens, UniProt P37288); test: Displacement of [3H]AVP from human vasopressin V1a receptor expressed in CHO cells; type: cell-based; settings: read-out: Ki; summary of the method: as §1
Target sequence in this assay (P37288 whole entry): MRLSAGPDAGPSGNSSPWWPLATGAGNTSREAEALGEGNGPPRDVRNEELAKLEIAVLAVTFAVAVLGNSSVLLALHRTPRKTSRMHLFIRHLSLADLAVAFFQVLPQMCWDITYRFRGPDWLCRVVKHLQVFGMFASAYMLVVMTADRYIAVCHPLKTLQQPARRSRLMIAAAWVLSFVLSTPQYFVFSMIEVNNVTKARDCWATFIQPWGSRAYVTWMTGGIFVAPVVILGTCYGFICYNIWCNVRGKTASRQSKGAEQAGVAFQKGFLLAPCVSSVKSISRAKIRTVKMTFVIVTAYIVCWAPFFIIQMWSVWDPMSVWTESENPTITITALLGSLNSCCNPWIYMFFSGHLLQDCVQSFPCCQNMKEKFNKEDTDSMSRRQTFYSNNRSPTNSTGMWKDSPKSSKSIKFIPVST

Vasopressin V1a receptor [6] = target: T3, Vasopressin V1a receptor; test: Activity at human vasopressin V1a receptor expressed in CHO cells assessed as inositol phosphate accumulation at 1 uM; type: functional, cell-based
Summary of the method: (§3)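 Human V1a-expressing CHO cells, 80000 cells/well, exposed to ligand for 30 min at 37 °C. IP1 was measured by HTRF IP-One. EC50 (K_act) from the dose–response curve. Emax is relative to the 1 μM AVP maximum. Weak responses are reported as % of AVP maximum at 1 μM ligand.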
Target sequence in this assay (P37288 whole entry, looked up): as the sequence (P37288 whole entry) above

Vasopressin V1a receptor [7] = target: T3, Vasopressin V1a receptor; test: Activity at human vasopressin V1a receptor expressed in CHO cells assessed as inhibition of agonist-induced inositol phosphate accumulation; type: functional, cell-based
Summary of the method: (§4)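 Human V1a receptor in stably transfected CHO cells, seeded at 80000 cells/well overnight. Cells were preincubated 10 min at 37 °C with ligand (10 fM–100 μM, ≤1% final DMSO), then challenged with 2 nM AVP for 30 min. IP1 was read by IP-One HTRF. K_inact was derived by Cheng–Prusoff-type correction using AVP K_act 1.20 nM. Fixed-concentration lines are % inhibition, n = 2.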
Target sequence in this assay (P37288 whole entry, looked up): as the sequence (P37288 whole entry) above

Vasopressin V2 receptor [8] = target: T4, Vasopressin V2 receptor (Homo sapiens, UniProt P30518); test: Displacement of [3H]AVP from human vasopressin V2 receptor expressed in CHO cells; type: cell-based; settings: read-out: Ki; summary of the method: as §1
Vasopressin V2 receptor [9] = target: T4, Vasopressin V2 receptor; test: Activity at human vasopressin V2 receptor expressed in CHO cells assessed as cAMP accumulation at 1 uM; type: functional, cell-based
Summary of the method: (§5)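 V2-R agonism in CHO cells at 1000 cells/well, stimulated 30 min at 37 °C in D-MEM containing 0.1 mM Ro-20-1724 and 1 mg/mL BSA. cAMP was read by cAMP dynamic 2 HTRF. K_act from the sigmoidal fit. Emax is % of the 0.1 μM AVP response. Single-concentration values are % of AVP maximum.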

Vasopressin V2 receptor [10] = target: T4, Vasopressin V2 receptor; test: Activity at human vasopressin V2 receptor expressed in CHO cells assessed as inhibition of agonist-induced cAMP accumulation; type: functional, cell-based
Vasopressin V1a receptor [11] = target: T3, Vasopressin V1a receptor; test: Activity at human vasopressin V1a receptor expressed in CHO cells by NFAT-luciferase gene reporter assay; type: cell-based
Vasopressin V2 receptor [12] = target: T4, Vasopressin V2 receptor; test: Activity at human vasopressin V2 receptor expressed in CHO cells by cAMP dynamic 2 assay
[13] = target: T2, Oxytocin receptor (Homo sapiens); test: Activity at human oxytocin receptor expressed in CHO cells assessed as inositol phosphate accumulation; type: functional, cell-based; summary of the method: as §2
[14] = target: T2, Oxytocin receptor (Homo sapiens); test: Activity at human oxytocin receptor expressed in CHO cells assessed as inhibition of agonist-induced inositol phosphate accumulation at 10 uM; type: functional, cell-based; design: scale not given: the % may be the effect or the level left
Vasopressin V2 receptor [15] = target: T4, Vasopressin V2 receptor; test: Activity at human vasopressin V2 receptor expressed in CHO cells assessed as inhibition of agonist-induced cAMP accumulation at 10 uM; type: functional, cell-based; design: Activity: scale not given: the % may be the effect or the level left
[16] = target: T2, Oxytocin receptor (Homo sapiens); test: Activity at human oxytocin receptor expressed in CHO cells assessed as inositol phosphate accumulation up to 100 uM; type: functional, cell-based; summary of the method: as §2
[17] = target: T2, Oxytocin receptor (Homo sapiens); test: Activity at human oxytocin receptor expressed in CHO cells assessed as inositol phosphate accumulation up to 10 uM; type: functional, cell-based
Summary of the method: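 CHO cells stably expressing human OT receptor, seeded 80000 cells/well overnight at 37 °C. Ligands 10 fM to 100 μM (≤1% DMSO) in IP-One stimulation buffer, 30 min at 37 °C with 5% CO₂. IP₁ read by HTRF at 665/620 nm. EC50 (K_act) from sigmoidal curves; Emax as % of 1 μM OT maximum. Triplicate wells, ≥3 experiments.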

Vasopressin V1a receptor [18] = target: T3, Vasopressin V1a receptor; test: Activity at human vasopressin V1a receptor expressed in CHO cells assessed as inositol phosphate accumulation; type: functional, cell-based; summary of the method: as §3
Target sequence in this assay (P37288 whole entry, looked up): as the sequence (P37288 whole entry) above

Vasopressin V2 receptor [19] = target: T4, Vasopressin V2 receptor; test: Activity at human vasopressin V2 receptor expressed in CHO cells assessed as cAMP accumulation; type: functional, cell-based; summary of the method: as §5
[20] = target: T2, Oxytocin receptor (Homo sapiens); test: Activity at human oxytocin receptor expressed in CHO cells assessed as inhibition of agonist-induced inositol phosphate accumulation at 1 uM; type: functional, cell-based; design: scale not given: the % may be the effect or the level left
Vasopressin V2 receptor [21] = target: T4, Vasopressin V2 receptor; test: Activity at human vasopressin V2 receptor expressed in CHO cells assessed as inhibition of agonist-induced cAMP accumulation at 1 uM; type: functional, cell-based
Vasopressin V1a receptor [22] = target: T3, Vasopressin V1a receptor; test: Activity at human vasopressin V1a receptor expressed in CHO cells assessed as inhibition of agonist-induced inositol phosphate accumulation at 1 uM; type: functional, cell-based; summary of the method: as §4
Target sequence in this assay (P37288 whole entry, looked up): as the sequence (P37288 whole entry) above

Vasopressin V1a receptor [23] = target: T3, Vasopressin V1a receptor; test: Activity at human vasopressin V1a receptor expressed in CHO cells assessed as inositol phosphate accumulation up to 100 uM; type: functional, cell-based; summary of the method: as §3
Target sequence in this assay (P37288 whole entry, looked up): as the sequence (P37288 whole entry) above

Vasopressin V2 receptor [24] = target: T4, Vasopressin V2 receptor; test: Activity at human vasopressin V2 receptor expressed in CHO cells assessed as cAMP accumulation up to 100 uM; type: functional, cell-based; summary of the method: as §5
Vasopressin V1a receptor [25] = target: T3, Vasopressin V1a receptor; test: Activity at human vasopressin V1a receptor expressed in CHO cells assessed as inhibition of agonist-induced inositol phosphate accumulation at 10 uM; type: functional, cell-based; design: scale not given: the % may be the effect or the level left; summary of the method: as §4
Target sequence in this assay (P37288 whole entry, looked up): as the sequence (P37288 whole entry) above

Vasopressin V1a receptor [26] = target: T3, Vasopressin V1a receptor; test: Activity at human vasopressin V1a receptor expressed in CHO cells assessed as inhibition of agonist-induced inositol phosphate accumulation at 100 uM; type: functional, cell-based; design: scale not given: the % may be the effect or the level left; summary of the method: as §4
Vasopressin V2 receptor [27] = target: T4, Vasopressin V2 receptor; test: Activity at human vasopressin V2 receptor expressed in CHO cells assessed as inhibition of agonist-induced cAMP accumulation at 100 uM; type: functional, cell-based; design: scale not given: the % may be the effect or the level left
Vasopressin V2 receptor [28] = target: T4, Vasopressin V2 receptor; test: Activity at human vasopressin V2 receptor expressed in CHO cells assessed as cAMP accumulation at 10 uM; type: functional, cell-based; summary of the method: as §5

T4 sequence (P30518 whole entry): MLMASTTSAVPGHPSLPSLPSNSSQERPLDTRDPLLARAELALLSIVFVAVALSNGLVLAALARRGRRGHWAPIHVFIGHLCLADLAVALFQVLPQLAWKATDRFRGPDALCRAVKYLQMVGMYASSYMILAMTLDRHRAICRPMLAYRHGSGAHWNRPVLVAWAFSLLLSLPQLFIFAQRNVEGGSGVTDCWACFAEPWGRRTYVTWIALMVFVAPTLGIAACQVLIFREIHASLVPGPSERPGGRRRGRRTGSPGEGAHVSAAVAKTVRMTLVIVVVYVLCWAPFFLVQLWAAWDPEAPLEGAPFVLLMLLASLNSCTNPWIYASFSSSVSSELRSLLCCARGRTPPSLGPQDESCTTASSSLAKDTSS

SMILES	Ki (Oxytocin receptor [1]) [nM]	Kinact [3] [nM]	Ki (Vasopressin V1a receptor [5]) [nM]	Activity (Vasopressin V1a receptor [6])	Kinact (Vasopressin V1a receptor [7]) [nM]	Ki (Vasopressin V2 receptor [8]) [nM]	Activity (Vasopressin V2 receptor [9])	Kinact (Vasopressin V2 receptor [10]) [nM]	Kact [13] [µM]	Emax [2] [%]	Activity [14] [%]	Emax (Vasopressin V2 receptor [9]) [%]	Activity [17]	Activity (Vasopressin V2 receptor [21])	other results
O=C(Nc1ccc(C(=O)N2CCCCc3ccccc32)cc1)c1ccccc1-c1ccccc1	109	171	2.74	inactive	63	0.57	inactive	0.096	–	–	–	–	–	–	Activity [2]: inactive; EC50 (Oxytocin receptor [4]): 63 nM; EC50 (Vasopressin V1a receptor [11]): 14 nM; EC50 (Vasopressin V2 receptor [12]): 7.6 nM
Cc1cc(C(=O)N2Cc3cccn3Cc3ccccc32)ccc1CNC(=O)N1CCC[C@H]1C(=S)N1CCCN(C)CC1	2500	–	> 1000	inactive	754	3400	–	–	110	50.6	11	9	–	–	Inhibition (Vasopressin V2 receptor [15]): 43%; Activity [16]: inactive
Cc1cc(C(=O)N2Cc3cnn(C)c3Nc3ccccc32)ccc1NC(=O)c1ccccc1-c1ccccc1	111	557	37	inactive	412	6.4	inactive	1.1	–	–	–	–	inactive	–	–
Cc1cc(C(=O)N2Cc3cnn(C)c3Nc3ccccc32)ccc1CNC(=O)N1CCC[C@H]1C(=S)N1CCCN(C)CC1	147	–	330	–	271	> 1000	–	–	0.667	58	–	84	–	inactive	Activity (Vasopressin V1a receptor [18]): inactive; Kact (Vasopressin V2 receptor [19]): 599 nM; Activity [20]: 16%; Activity (Vasopressin V1a receptor [11]): inactive
Cc1cc(C(=O)N2CCC(N3C(=O)OCc4ccccc43)CC2)ccc1CNC(=O)N1CCC[C@H]1C(=S)N1CCCN(C)CC1	245	383	> 5000	inactive	–	–	inactive	–	–	–	–	–	inactive	inactive	Activity (Vasopressin V1a receptor [22]): inactive
CN1CCCN(C(=S)[C@@H]2CCCN2C(=O)NCc2ccc(C(=O)N3Cc4cccn4Cc4ccccc43)c(Cl)c2)CC1	> 5000	–	> 5000	–	–	> 5000	–	–	–	–	17	–	–	–	Activity (Vasopressin V2 receptor [15]): 25%; Activity (Vasopressin V1a receptor [23]): inactive; Activity (Vasopressin V2 receptor [24]): inactive; Activity (Vasopressin V1a receptor [25]): 7%; Activity (Vasopressin V1a receptor [26]): 92%; Activity (Vasopressin V2 receptor [27]): 94%; Activity (Vasopressin V2 receptor [28]): 13%
